This is an account of results in ChEMBL document CHEMBL1153554, “Mechanisms by which the G333D mutation in human immunodeficiency virus type 1 Reverse transcriptase facilitates dual resistance to zidovudine and lamivudine” (Antimicrob Agents Chemother, 2008).

Activity calls are given as the source filed them. No cut-off for these calls is given here.

For assay [1], the system named is Human immunodeficiency virus 1. As to the kind of experiment: Binding affinity to HIV1 LAI reverse transcriptase M41L/L210W/T215Y/M184V/G333D mutant assessed as ATP-mediated excision of zidovudine-monophosphate from chain terminated RNA/DNA template/primer duplex. The method, boiled down:
(§1)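 The AZT-MP-terminated ³²P-P20 primer was annealed to a 35-nt RNA template (T35). 200 nM active-site RT with 20 nM T/P in 50 mM Tris-HCl pH 8.0, 50 mM KCl. Started with 3.0 mM ATP and 10 mM MgCl₂. Timed aliquots were quenched and separated on denaturing urea-PAGE, then phosphorimaged.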

Assay [2] concerns Human immunodeficiency virus type 1 reverse transcriptase (Human immunodeficiency virus 1), Q72547 [M184V]. As to the kind of experiment: Binding affinity to 200 nM HIV1 LAI reverse transcriptase M184V mutant assessed as ATP-mediated excision of zidovudine-monophosphate from chain terminated DNA/DNA template/primer duplex at 100 uM. A digest of the protocol: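 Primer P20 (5′-³²P) on DNA template T57 was chain-terminated with WT RT and 100 μM AZT-TP (30 min, 37°C), gel-purified and reannealed. 200 nM active-site RT with 20 nM terminated T/P in 50 mM Tris-HCl pH 8.0, 50 mM KCl. Started with 3.0 mM ATP, 10 mM MgCl₂, 1 μM TTP and 5 μM ddCTP. Timed aliquots were run on 7 M urea-16% PAGE and phosphorimaged.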

In assay [3] the target is Human immunodeficiency virus type 1 reverse transcriptase (Human immunodeficiency virus 1, UniProt Q72547, L210W/M41L/T215Y). As to the kind of experiment: Binding affinity to HIV1 LAI reverse transcriptase M41L/L210W/T215Y mutant assessed as ATP-mediated excision of zidovudine-monophosphate terminated DNA/DNA template/primer duplex chain at 100 uM by gel shift mobility assay. A digest of the protocol: (§2)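 Native 4% PAGE in Tris-acetate pH 8.0 with 1 mM EDTA, 30 min at 100 V, room temperature. The shifted band was taken as a 1:1 RT-T/P complex to give Kd. Mean ± SD of three experiments.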
(In general: Mobility shift assays separate free from complexed probe on a gel.)

Assay [4] has as its target Human immunodeficiency virus type 1 reverse transcriptase (Human immunodeficiency virus 1, UniProt Q72547, K65R/L210W/M41L/T215Y). As to the kind of experiment: Binding affinity to HIV1 LAI reverse transcriptase M41L/L210W/T215Y/K65R mutant assessed as ATP-mediated excision of zidovudine-monophosphate terminated DNA/DNA template/primer duplex chain at 100 uM by gel shift mobility assay. The method, boiled down: as §2

Assay [5] is described as follows: Binding affinity to HIV1 LAI reverse transcriptase M41L/L210W/T215Y/K65R/G333D mutant assessed as ATP-mediated excision of zidovudine-monophosphate terminated DNA/DNA template/primer duplex chain at 100 uM by gel shift mobility assay. Also on record: species or system Human immunodeficiency virus 1. A digest of the protocol:
as §2

Assay [6] has as its system Human immunodeficiency virus 1. As to the kind of experiment: Selectivity ratio of Kd for excision of zidovudine-monophosphate terminated DNA/DNA template/primer duplex chain in HIV1 LAI reverse transcriptase M41L/L210W/T215Y/K65R mutant to Kd for excision of zidovudine-monophosphate terminated DNA/DNA template/primer duplex chain in wild type HIV1 LAI reverse transcriptase by gel shift mobility assay.

For assay [7], the system named is Human immunodeficiency virus type 1 reverse transcriptase (Human immunodeficiency virus 1), Q72547 [M184V]. As to the kind of experiment: Binding affinity to HIV1 LAI reverse transcriptase M184V mutant assessed as ATP-mediated excision of zidovudine-monophosphate from chain terminated RNA/DNA template/primer duplex at 100 uM. A digest of the protocol: as §1

The Kd is the free concentration of one partner at which half of the binding sites on the other are occupied at equilibrium, for simple one-to-one binding. For `Cc1cn([C@H]2C[C@H](N=[N+]=[N-])[C@@H](COP(=O)(O)O)O2)c(=O)[nH]c1=O` [AZIDOTHYMIDINE MONOPHOSPHATE], the outcome in assay [1] and in assay [2] was Active. For the same molecule, the Kd in assay [3] came to 18.8 nM; in assay [4], 20.5 nM; in assay [5] it was 22.3 nM. For the same molecule, in assay [6], the Ratio came to 1. Moreover, the result in assay [7] was inactive.
